Data taken from ChEMBL document CHEMBL4152234, “Aminobenzothiazole derivatives stabilize the thermolabile p53 cancer mutant Y220C and show anticancer activity in p53-Y220C cell lines” (Eur J Med Chem, 2018).
Calls of active or inactive are those of the source. The calls are words filed in the database; no cut-off is given here.

Assays:
[1] = system: Cellular tumor antigen p53 (Homo sapiens), P04637 [Y220C]; test: Activation of p53 Y220C mutant in human NUGC3 cells assessed as change in NF1 mRNA level at 60 uM after 18 hrs by RT-PCR method relative to control; format: cell-based
Outline: (§1)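 p53 signalling qPCR array covering 84 p53 pathway genes. Cells were exposed for 18 h, and compound and control wells both held 0.5% DMSO. Total RNA was extracted and purified. Fold-changes were calculated by the ΔΔCt method against the untreated sample, with β2-microglobulin (B2M) as the housekeeping gene. Each cell line was run in two independent biological replicates.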

Huh-7 [2] = test: Upregulation of BAX mRNA level in p53 Y220C mutant knockout human HuH7 cells at 30 uM after 18 hrs by RT-PCR method; format: functional, cell-based
[3] = target: T1, Cellular tumor antigen p53 (Homo sapiens, UniProt P04637); test: Activation of p53 in human NUGC4 cells assessed as change in TP53 mRNA level at 60 uM after 18 hrs by RT-PCR method relative to control; format: cell-based; conditions: read-out: FC
[4] = system: Cellular tumor antigen p53 (Homo sapiens), P04637 [Y220C]; test: Activation of p53 Y220C mutant in human NUGC3 cells assessed as change in EGR1 mRNA level at 60 uM after 18 hrs by RT-PCR method relative to control; format: cell-based
Outline: (§2)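 p53 signalling qPCR array covering 84 genes. Cells were exposed for 18 h, with 0.5% DMSO in both compound and control samples. Total RNA was extracted and purified. Fold-changes were calculated by ΔΔCt using β2-microglobulin (B2M) as the housekeeping gene. Two independent biological replicates were run per cell line.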

Huh-7 [5] = test: Upregulation of MDM2 mRNA level in p53 Y220C mutant knockout human HuH7 cells at 30 uM after 18 hrs by RT-PCR method; format: functional, cell-based
[6] = target: T1, Cellular tumor antigen p53; test: Activation of p53 in human NUGC4 cells assessed as change in CCNB1 mRNA level at 60 uM after 18 hrs by RT-PCR method relative to control; format: cell-based; conditions: read-out: FC
Outline: (§3)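 p53 signaling qPCR array of 84 p53-pathway genes. Cells were treated in 6-well plates for 18 h with 0.5% DMSO in compound and control samples. Total RNA was extracted and fold-changes were obtained by the ΔΔCt method against untreated control, with β2-microglobulin (B2M) as housekeeping gene. Two independent biological replicates per cell line.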

[7] = system: Cellular tumor antigen p53 (Homo sapiens), P04637 [Y220C]; test: Activation of p53 Y220C mutant in human NUGC3 cells assessed as change in CDKN2A mRNA level at 60 uM after 18 hrs by RT-PCR method relative to control; format: cell-based; outline: as §2
[8] = target: T1, Cellular tumor antigen p53; test: Activation of p53 in human NUGC4 cells assessed as change in SESN2 mRNA level at 60 uM after 18 hrs by RT-PCR method relative to control; format: cell-based; conditions: read-out: FC
[9] = system: Cellular tumor antigen p53 (Homo sapiens), P04637 [Y220C]; test: Activation of p53 Y220C mutant in human NUGC3 cells assessed as change in TP53 mRNA level at 60 uM after 18 hrs by RT-PCR method relative to control; format: cell-based; outline: as §1
[10] = system: Cellular tumor antigen p53 (Homo sapiens), P04637 [Y220C]; test: Activation of p53 Y220C mutant in human NUGC3 cells assessed as change in XRCC5 mRNA level at 60 uM after 18 hrs by RT-PCR method relative to control; format: cell-based; outline: as §1
[11] = target: T1, Cellular tumor antigen p53; test: Activation of p53 in human NUGC4 cells assessed as change in PTEN mRNA level at 60 uM after 18 hrs by RT-PCR method relative to control; format: cell-based; conditions: read-out: FC
[12] = system: Cellular tumor antigen p53 (Homo sapiens), P04637 [Y220C]; test: Activation of p53 Y220C mutant in human NUGC3 cells assessed as change in RELA mRNA level at 60 uM after 18 hrs by RT-PCR method relative to control; format: cell-based; outline: as §1
[13] = target: T1, Cellular tumor antigen p53; test: Activation of p53 in human NUGC4 cells assessed as change in TSC1 mRNA level at 60 uM after 18 hrs by RT-PCR method relative to control; format: cell-based; conditions: read-out: FC
[14] = system: Cellular tumor antigen p53 (Homo sapiens), P04637 [Y220C]; test: Activation of p53 Y220C mutant in human NUGC3 cells assessed as change in PPM1D mRNA level at 60 uM after 18 hrs by RT-PCR method relative to control; format: cell-based; outline: as §1
[15] = system: Cellular tumor antigen p53 (Homo sapiens), P04637 [Y220C]; test: Activation of p53 Y220C mutant in human NUGC3 cells assessed as change in MYC mRNA level at 60 uM after 18 hrs by RT-PCR method relative to control; format: cell-based; outline: as §1
[16] = target: T1, Cellular tumor antigen p53; test: Activation of p53 in human NUGC4 cells assessed as change in FAS mRNA level at 60 uM after 18 hrs by RT-PCR method relative to control; format: cell-based; conditions: read-out: FC; outline: as §3
[17] = target: T1, Cellular tumor antigen p53; test: Activation of p53 in human NUGC4 cells assessed as change in RELA mRNA level at 60 uM after 18 hrs by RT-PCR method relative to control; format: cell-based; conditions: read-out: FC
[18] = system: Cellular tumor antigen p53 (Homo sapiens), P04637 [Y220C]; test: Activation of p53 Y220C mutant in human NUGC3 cells assessed as change in CDC25A mRNA level at 60 uM after 18 hrs by RT-PCR method relative to control; format: cell-based; outline: as §2
[19] = system: Cellular tumor antigen p53 (Homo sapiens), P04637 [Y220C]; test: Activation of p53 Y220C mutant in human NUGC3 cells assessed as change in BBC3 mRNA level at 60 uM after 18 hrs by RT-PCR method relative to control; format: cell-based; outline: as §2
[20] = target: T1, Cellular tumor antigen p53; test: Activation of p53 in human NUGC4 cells assessed as change in CDKN2A mRNA level at 60 uM after 18 hrs by RT-PCR method relative to control; format: cell-based; conditions: read-out: FC; outline: as §3
[21] = target: T1, Cellular tumor antigen p53; test: Activation of p53 in human NUGC4 cells assessed as change in PCNA mRNA level at 60 uM after 18 hrs by RT-PCR method relative to control; format: cell-based; conditions: read-out: FC
[22] = system: Cellular tumor antigen p53 (Homo sapiens), P04637 [Y220C]; test: Activation of p53 Y220C mutant in human NUGC3 cells assessed as change in BCL2A1 mRNA level at 60 uM after 18 hrs by RT-PCR method relative to control; format: cell-based; outline: as §2
[23] = system: Cellular tumor antigen p53 (Homo sapiens), P04637 [Y220C]; test: Activation of p53 Y220C mutant in human NUGC3 cells assessed as change in HDAC1 mRNA level at 60 uM after 18 hrs by RT-PCR method relative to control; format: cell-based; outline: as §2
[24] = system: Cellular tumor antigen p53 (Homo sapiens), P04637 [Y220C]; test: Activation of p53 Y220C mutant in human NUGC3 cells assessed as change in CCNE1 mRNA level at 60 uM after 18 hrs by RT-PCR method relative to control; format: cell-based; outline: as §2
[25] = target: T1, Cellular tumor antigen p53; test: Activation of p53 in human NUGC4 cells assessed as change in HK2 mRNA level at 60 uM after 18 hrs by RT-PCR method relative to control; format: cell-based; conditions: read-out: FC; outline: as §3
[26] = system: Cellular tumor antigen p53 (Homo sapiens), P04637 [Y220C]; test: Activation of p53 Y220C mutant in human NUGC3 cells assessed as change in ADGRB1 mRNA level at 60 uM after 18 hrs by RT-PCR method relative to control; format: cell-based; outline: as §2
[27] = target: T1, Cellular tumor antigen p53; test: Activation of p53 in human NUGC4 cells assessed as change in BRCA1 mRNA level at 60 uM after 18 hrs by RT-PCR method relative to control; format: cell-based; conditions: read-out: FC; outline: as §3
[28] = system: Cellular tumor antigen p53 (Homo sapiens), P04637 [Y220C]; test: Activation of p53 Y220C mutant in human NUGC3 cells assessed as change in JUN mRNA level at 60 uM after 18 hrs by RT-PCR method relative to control; format: cell-based; outline: as §1
[29] = target: T1, Cellular tumor antigen p53; test: Activation of p53 in human NUGC4 cells assessed as change in FADD mRNA level at 60 uM after 18 hrs by RT-PCR method relative to control; format: cell-based; conditions: read-out: FC; outline: as §3

For `CCNC(=O)c1c(O)c(I)c(-n2cccc2)c2sc(N(CC)CC)nc12`, which fold change (FC) [1] is on record?
Its fold change (FC) is 1.4.

What about the Activity (Huh-7 [2]) of the same compound?
Its Activity is “inactive”.

What about the fold induction at 60 µM [3] of the same compound?
The fold induction at 60 µM was 0.8.

And the fold change (FC) [4]?
Its fold change (FC) is 1.

And the Activity (Huh-7 [5])?
Its Activity is “inactive”.

And the fold induction at 60 µM [6]?
The fold induction at 60 µM was 0.7.

What about the fold change (FC) [7] of the same compound?
The fold change (FC) was 1.3.

And the fold induction at 60 µM [8]?
Its fold induction at 60 µM is 1.3.

And the fold change (FC) [9]?
Its fold change (FC) is 0.7.

And the fold change (FC) [10]?
Its fold change (FC) is 1.4.

What about the fold induction at 60 µM [11] of the same compound?
Its fold induction at 60 µM is 1.

And the fold change (FC) [12]?
The fold change (FC) was 1.1.

What about the fold induction at 60 µM [13] of the same compound?
The fold induction at 60 µM was 1.1.

And the fold change (FC) [14]?
Its fold change (FC) is 0.9.

And the fold change (FC) [15]?
The fold change (FC) was 2.4.

What about the fold induction at 60 µM [16] of the same compound?
Its fold induction at 60 µM is 1.

What about the fold induction at 60 µM [17] of the same compound?
Its fold induction at 60 µM is 0.8.

What about the fold change (FC) [18] of the same compound?
The fold change (FC) was 0.6.

What about the fold change (FC) [19] of the same compound?
The fold change (FC) was 2.6.

What about the fold induction at 60 µM [20] of the same compound?
The fold induction at 60 µM was 0.5 to 1.

What about the fold induction at 60 µM [21] of the same compound?
The fold induction at 60 µM was 0.6.

And the fold change (FC) [22]?
The fold change (FC) was 3.9.

What about the fold change (FC) [23] of the same compound?
Its fold change (FC) is 0.6.

What about the fold change (FC) [24] of the same compound?
Its fold change (FC) is 1.2.

And the fold induction at 60 µM [25]?
The fold induction at 60 µM was 0.8.

And the fold change (FC) [26]?
The fold change (FC) was 1.5.

And the fold induction at 60 µM [27]?
Its fold induction at 60 µM is 0.7.

And the fold change (FC) [28]?
The fold change (FC) was 0.9.

And the fold induction at 60 µM [29]?
The fold induction at 60 µM was 0.9.
